# Compound activity: PubChem BioAssay, several laboratories
# Only some compounds are listed: those with a hit (about 0.83% of all), similar ones and a draw of the others.
# TRPML3 ag – agonists of human TRPML3 channel. actives 0.29% (n = 220,000). HEK293 TRPML3-YFP, Fluo-8 calcium fluorescence; 100% = the carbachol control signal. Q8TDD5. activation, % at 3 µM;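 active = activation above its plate's cutoff, the mean activation of the plate's test wells plus 3 SD, cut at about 12% in these data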;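 also: 0% = DMSO only wells and 100% = carbachol wells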
#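 Test system – HEK293 line with stable expression of human TRPML3-YFP channel · Control set – carbachol 87 µM final as high control (100%), DMSO as low control (0%) · Signal – Fluo-8 calcium dye fluorescence, ex 470-495, em 515-575 nm · Incubation – 1-h 37 °C dye load, 5-s basal, 120-s post-compound reads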
# OXTR agonist – agonists of human oxytocin receptor. P30559. CHO-OTR cells, Fluo-8 calcium fluorescence; normalized: DMSO 0%, oxytocin 100%. activation, % at 3 µM. actives 0.32% (n = 320,000);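 active = activation above the mean of all tested compounds plus 3 SD, cutoff set per screening run, cut at about 20% in these data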;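 also: peak over basal fluorescence ratio from a 100 s FLIPR kinetic read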
# TRPN1 ag – zebrafish TRPN1 (NompC) channel agonism; AID 1424; actives 0.18% (n = 220,000); HEK293 zebrafish TRPN1-YFP, Fluo-8 calcium fluorescence; 100% = response to 87 µM carbachol; activation, % at 3 µM;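 active = activation above its plate's cutoff, the mean activation of test wells on that plate plus 3 SD, cut at about 19% in these data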;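 also: 0% = DMSO alone and 100% = 87 µM carbachol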
#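 Material – zebrafish TRPN1-YFP in HEK293 cells · Doses – 3 µM single point · Schedule – dye 1 h 37 °C plus 30 min RT · Signal – Fluo-8 calcium fluorescence, excitation 470-495 nm, emission 515-575 nm · Read-out – % activation versus carbachol response · Control set – carbachol high, DMSO low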
# V1aR counter – counter-screen for oxytocin receptor agonists: human V1a receptor agonists; P37288; CHO-V1R cells, Fluo-8 calcium fluorescence, agonist mode; 0% DMSO, 100% 3 nM vasopressin; activation, % at 3 µM; actives 0.25% (n = 320,000); AID 2797;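 active = activation above the mean activation of all tested compounds plus 3 SD, per screening run, cut at about 20% in these data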;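 also: signal is peak over basal fluorescence ratio across a 100 second FLIPR read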
# Target sequence (P37288 whole entry, looked up): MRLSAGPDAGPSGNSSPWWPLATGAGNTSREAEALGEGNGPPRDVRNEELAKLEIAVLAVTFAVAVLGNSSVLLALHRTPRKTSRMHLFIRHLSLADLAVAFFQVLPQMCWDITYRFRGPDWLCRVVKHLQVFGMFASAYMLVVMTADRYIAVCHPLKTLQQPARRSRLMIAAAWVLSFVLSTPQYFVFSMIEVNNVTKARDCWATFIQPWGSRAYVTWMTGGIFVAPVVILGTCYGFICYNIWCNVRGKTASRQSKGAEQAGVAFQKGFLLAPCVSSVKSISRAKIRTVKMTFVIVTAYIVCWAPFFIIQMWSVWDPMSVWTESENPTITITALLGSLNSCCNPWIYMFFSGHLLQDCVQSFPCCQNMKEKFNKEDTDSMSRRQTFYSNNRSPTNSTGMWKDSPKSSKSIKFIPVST
# OXTR potentiate – potentiates the human oxytocin receptor response. P30559. CHO-OTR cells, Fluo-8 calcium fluorescence, potentiator mode; 0% = oxytocin EC15, 100% = EC100. activation, % at 3 µM. actives 0.061% (n = 320,000). AID 2445;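 active = activation above that plate's cutoff, the mean activation of tested compounds plus 3 SD, cut at about 6.6% in these data, passing the limit was not always enough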;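 also: 100% uses oxytocin at 75 nM as the full agonist control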
#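 assay system = CHO-OTR cells, human receptor | schedule = compound 6 min at room temperature before oxytocin, 100 s read | detection = Fluo-8 intracellular calcium fluorescence, ex 470-495, em 515-575 nm | evaluation = normalized max/min fluorescence ratio, % activation | control set = EC15 oxytocin alone as 0%, 75 nM oxytocin (EC100) as 100%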
# CRFR2-BP ag – agonists of human CRF-binding protein/CRF-R2 receptor complex. HEK293 CRF-R2/CRF-BP, calcium dye fluorescence (FLIPR); percent of saturating CRF peptide response. AID 588473. actives 0.46% (n = 350,000). activation, % at 13.2 µM;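 active = activation of at least 50%, plus an integration ratio under a set limit after plate pattern correction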;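 also: plate controls were neutral control wells without compound for no effect and CRF at EC100 for full effect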
# Numbers without * were called inactive; · = no result given.
SMILES,TRPML3 ag,OXTR agonist,TRPN1 ag,V1aR counter,OXTR potentiate,CRFR2-BP ag
O=C(CN1CCCC1)Nc1ccccc1Sc1ccccc1,1,-2,-2,-1,-12,52*
CN(N=Nc1ccc([N+](=O)[O-])cc1)c1ccccc1,1,-1,0,0,3,84*
Cc1cc(C)c(S(=O)(=O)N2CCCCC2)c(C)c1N(C)S(=O)(=O)c1ccccc1,55*,0,1,0,-6,0
C[C@H]1COC(=O)[C@H](Cc2ccc(F)cc2)C/C=C\C[C@@H](CC(=O)NCCO)C(=O)N1,·,2,·,1,-3,-1
O=C1c2cccc3c(N4CCCCC4)ccc(c23)C(=O)N1c1ccccc1O,18*,43*,36*,41*,-36,259*
CCCNC(=O)Cn1c(=O)/c(=C/c2ccc(-c3cccc([N+](=O)[O-])c3)o2)s/c1=C\C(=O)C(C)(C)C,·,·,·,·,·,32
Cc1cccc(N2C(=O)c3cccc4c(N(C)CCO)ccc(c34)C2=O)c1,30*,53*,39*,38*,-13,191*
CCCNC(=O)Cn1c(=O)/c(=C\c2ccc(-c3ccc([N+](=O)[O-])cc3)o2)s/c1=C\C(=O)C(C)(C)C,3,63*,16,37*,-12,356*
O=[N+]([O-])c1ccc(-c2nn(-c3ccccc3)cc2/C=N/n2c(-c3ccncc3)n[nH]c2=S)cc1,1,1,1,0,-6,1
O=C1CSC(=S)N1/N=C/c1cc(Br)c(O)c(Br)c1,·,158*,·,140*,-16,185*
Cc1ccc(-c2cnc3c(c2)C(=O)N([C@H](C)CO)C[C@@H](C)[C@@H](CN(C)C(=O)Cc2ccccc2)O3)cc1,·,·,·,·,·,0
Cc1ccccc1C(=O)NNS(=O)(=O)c1ccc(F)cc1,·,·,·,·,·,1
COc1ccc(/C=N/NC(=O)c2[nH]c3ccc(C)cc3c2-c2ccccc2)c(C(=O)O)c1OC,·,0,·,1,-7,8
CC(C)Cn1cnc2c(c(-c3ccccc3)c(-c3ccccc3)n2Cc2ccco2)c1=N,0,5,-2,8,-14,-1
Nc1ncnc2c1ncn2[C@@H]1O[C@H](CNCc2c(OCc3ccccc3F)ccc3ccccc23)[C@@H](O)[C@H]1O,·,0,·,1,2,2
Cc1ccc(CCNC(=O)c2cc(-c3ccncc3)nc3ccc(S(=O)(=O)N4CCOCC4)cc23)cc1,·,0,·,0,7,-1
CC(=O)Nc1sc(/C(C#N)=C\c2cccc(Cl)c2)nc1-c1ccc(C)cc1,3,10,2,5,-3,319*
CCOc1cc(CNCc2ccccc2)ccc1OCc1ccc(Cl)cc1,·,26*,·,28*,-20,0
NS(=O)(=O)c1ccc(CCNC(=O)CSc2nc3ccsc3c(=O)n2Cc2ccccn2)cc1,·,·,·,·,·,0
CCOC(=O)/C=c1/s/c(=C/c2ccc3cc(OC)ccc3c2)c(=O)n1CC(=O)NCC1CCCO1 (configuration not stated),·,·,·,·,·,79*
Fc1ccc(/C=N/N2CCN(Cc3ccccc3)CC2)cc1,·,-1,·,1,-4,2
O=c1[nH]c(=O)n(Cc2ccco2)c2c1C(C(F)(F)F)(C(F)(F)F)N=C(CCC1CCCCC1)N2,-1,11,-1,8,-8,1
COc1ccccc1CCNS(=O)(=O)c1cc2c3c(c1)CCN3C(=O)CC2,·,0,·,0,-10,1
CCC1(c2ccc(F)cc2)NC(=O)N(CC(=O)Nc2ccccc2Cl)C1=O (configuration not stated),·,23*,·,22*,-15,14
CCC1(c2ccc(F)cc2)NC(=O)N(CC(=O)N2CCc3ccccc32)C1=O (configuration not stated),·,29*,·,27*,-15,53*
O=c1[nH]c(Nc2ccccc2)cc2ccccc12,1,6,2,4,-3,63*
CC(C)(C)c1ccc(OCC(=O)NNC(=O)CCc2ccccc2)cc1,-1,0,-1,2,-10,-1
